The assay addresses T1, Short transient receptor potential channel 3 (Homo sapiens) (UniProt Q13507).
T1 sequence (whole entry): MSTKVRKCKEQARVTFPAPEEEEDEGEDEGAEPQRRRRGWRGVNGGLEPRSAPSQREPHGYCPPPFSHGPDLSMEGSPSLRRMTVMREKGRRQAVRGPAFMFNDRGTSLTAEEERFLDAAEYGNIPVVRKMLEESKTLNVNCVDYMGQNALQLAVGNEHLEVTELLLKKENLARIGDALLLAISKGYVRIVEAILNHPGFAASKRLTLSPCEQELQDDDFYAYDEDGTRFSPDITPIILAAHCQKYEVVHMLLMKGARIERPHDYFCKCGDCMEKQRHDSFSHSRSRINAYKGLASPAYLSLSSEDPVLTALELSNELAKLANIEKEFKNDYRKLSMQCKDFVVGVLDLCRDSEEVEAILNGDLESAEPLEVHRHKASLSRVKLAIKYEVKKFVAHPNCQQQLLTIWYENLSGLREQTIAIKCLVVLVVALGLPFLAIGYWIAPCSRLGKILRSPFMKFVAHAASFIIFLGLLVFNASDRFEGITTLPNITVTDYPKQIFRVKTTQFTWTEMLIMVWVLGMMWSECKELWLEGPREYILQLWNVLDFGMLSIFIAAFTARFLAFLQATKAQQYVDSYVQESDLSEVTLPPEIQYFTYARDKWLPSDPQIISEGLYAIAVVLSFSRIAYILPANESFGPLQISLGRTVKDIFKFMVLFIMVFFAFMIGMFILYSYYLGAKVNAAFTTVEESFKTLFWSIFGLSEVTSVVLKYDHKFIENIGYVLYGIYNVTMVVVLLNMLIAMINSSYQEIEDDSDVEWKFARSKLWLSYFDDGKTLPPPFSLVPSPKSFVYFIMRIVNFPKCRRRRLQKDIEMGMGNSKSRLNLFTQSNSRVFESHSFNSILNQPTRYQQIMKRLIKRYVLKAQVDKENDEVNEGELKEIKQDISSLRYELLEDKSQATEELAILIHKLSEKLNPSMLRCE
In words: Inhibition of human TRPC3 expressed in HEK293 cells assessed as inhibition of GSK170-induced current at 10 uM in absence of extracellular calcium by whole cell patch-clamp method relative to control. The assay is classed as cell-based. In short, it runs like this:
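Human TRPC3 transiently expressed in HEK293 cells; whole-cell patch clamp with Ca2+-free solutions. Channel activated by GSK1702934A, then test compound at 10 μM perfused with the agonist. Inhibition expressed as percentage of the agonist-evoked current; mean ± SD, n cells per compound.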

Molecules are shown by their SMILES.

Regarding `CCNC(=O)c1cnn(-c2ccc(-n3ccc(Cl)c(Cl)c3=O)cc2)c1C(F)(F)F`, the inhibition was determined as 89%.

Source of the values: ChEMBL document CHEMBL4706728, “Discovery of a Highly Selective and Potent TRPC3 Inhibitor with High Metabolic Stability and Low Toxicity” (ACS Med Chem Lett, 2021).
